# From ChEMBL document CHEMBL4014339, “Discovery of 1,4-Benzodiazepine-2,5-dione (BZD) Derivatives as Dual Nucleotide Binding Oligomerization Domain Containing 1/2 (NOD1/NOD2) Antagonists Sensitizing Paclitaxel (PTX) To Suppress Lewis Lung Carcinoma (LLC) Growth in Vivo” (J Med Chem, 2017)
# The source made the active and inactive calls. The calls are words filed in the database; no cut-off is given here.
# Key:
# [1] = target: T1, Nucleotide-binding oligomerization domain-containing protein 1 (Homo sapiens) (UniProt Q9Y239); assay: Antagonist activity at human NOD1 expressed in HEK-Blue cells assessed as inhibition of C12-iE-DAP-stimulated cell activation at 10 uM preincubated for 3 hrs followed by C12-iE-DAP addition measured after 20 hrs by SEAP reporter gene assay; type: cell-based
# T1 sequence (whole entry): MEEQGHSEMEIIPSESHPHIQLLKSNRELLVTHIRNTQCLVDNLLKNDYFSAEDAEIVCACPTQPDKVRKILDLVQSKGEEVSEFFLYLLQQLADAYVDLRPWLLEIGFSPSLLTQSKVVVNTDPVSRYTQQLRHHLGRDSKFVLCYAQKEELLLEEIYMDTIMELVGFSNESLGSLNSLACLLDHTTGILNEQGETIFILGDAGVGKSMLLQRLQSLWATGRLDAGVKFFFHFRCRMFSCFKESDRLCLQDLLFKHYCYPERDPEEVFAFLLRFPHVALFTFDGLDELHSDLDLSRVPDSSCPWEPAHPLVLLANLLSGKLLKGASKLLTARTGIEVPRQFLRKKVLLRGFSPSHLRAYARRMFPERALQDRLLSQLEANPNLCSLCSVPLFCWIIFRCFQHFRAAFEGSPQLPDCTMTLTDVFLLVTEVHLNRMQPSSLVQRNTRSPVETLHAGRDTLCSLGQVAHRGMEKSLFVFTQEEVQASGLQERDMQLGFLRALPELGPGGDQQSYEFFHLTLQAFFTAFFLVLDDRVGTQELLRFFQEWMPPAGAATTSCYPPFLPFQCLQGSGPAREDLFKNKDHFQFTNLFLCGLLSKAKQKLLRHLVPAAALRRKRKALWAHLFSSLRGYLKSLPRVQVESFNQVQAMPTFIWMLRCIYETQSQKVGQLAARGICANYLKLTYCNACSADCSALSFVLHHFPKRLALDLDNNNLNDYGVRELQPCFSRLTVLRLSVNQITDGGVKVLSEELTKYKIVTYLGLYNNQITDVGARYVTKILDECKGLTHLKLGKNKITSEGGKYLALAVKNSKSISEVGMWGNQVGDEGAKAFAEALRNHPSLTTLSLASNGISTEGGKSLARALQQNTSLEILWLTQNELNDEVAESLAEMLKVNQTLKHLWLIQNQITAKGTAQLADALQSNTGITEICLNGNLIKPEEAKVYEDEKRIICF
# Summary of the method: (§1)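 HEK-Blue hNOD1 or hNOD2 cells preincubated with compound 3 h, then stimulated 20 h with C12-iE-DAP 50 ng/mL (NOD1) or MDP 100 ng/mL (NOD2); SEAP in supernatant quantified. Primary screen at 10 μM, hits repeated in triplicate; IC50 from dose-response, mean ± SD (n = 3), only for compounds reaching ≥50% inhibition at the screening concentration.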
# [2] = Cytotoxicity against HEK-Blue cells by SRB assay; type: cell-based; details: human
# [3] = target: T2, Nucleotide-binding oligomerization domain-containing protein 1 (Homo sapiens, UniProt Q9Y239); assay: Antagonist activity at human NOD1 expressed in HEK-blue cells assessed as inhibition of C12-iE-DAP-stimulated cell activation preincubated for 3 hrs followed by C12-iE-DAP addition measured after 20 hrs by SEAP reporter gene assay; type: cell-based; summary of the method: as §1
# T2 sequence (Q9Y239 whole entry): T1 sequence (whole entry)
# [4] = target: T3, Nucleotide-binding oligomerization domain-containing protein 2 (Homo sapiens, UniProt Q9HC29); assay: Antagonist activity at human NOD2 expressed in HEK-Blue cells assessed as inhibition of MDP-stimulated cell activation preincubated for 3 hrs followed by MDP addition measured after 20 hrs by SEAP reporter gene assay; type: cell-based; summary of the method: as §1
# [5] = target: T3, Nucleotide-binding oligomerization domain-containing protein 2; assay: Antagonist activity at human NOD2 expressed in HEK-Blue cells assessed as inhibition of MDP-stimulated cell activation at 10 uM preincubated for 3 hrs followed by MDP addition measured after 20 hrs by SEAP reporter gene assay; type: cell-based; summary of the method: as §1
# [6] = target: T1, Nucleotide-binding oligomerization domain-containing protein 1 (Homo sapiens); assay: Antagonist activity at human NOD1 expressed in HEK-blue cells assessed as inhibition of C12-iE-DAP-stimulated cell activation at 5 uM preincubated for 3 hrs followed by C12-iE-DAP addition measured after 20 hrs by SEAP reporter gene assay; type: cell-based
# [7] = target: T3, Nucleotide-binding oligomerization domain-containing protein 2; assay: Antagonist activity at human NOD2 expressed in HEK-Blue cells assessed as inhibition of MDP-stimulated cell activation at 5 uM preincubated for 3 hrs followed by MDP addition measured after 20 hrs by SEAP reporter gene assay; type: cell-based
# [8] = target: T1, Nucleotide-binding oligomerization domain-containing protein 1 (Homo sapiens); assay: Inhibition of NOD1 in human PBMC-derived macrophages assessed as reduction in C12-iE-DAP-stimulated TNFalpha mRNA expression at 1 uM preincubated for 1 hr followed by C12-iE-DAP stimulation for 90 mins by RT-qPCR analysis
# Summary of the method: (§2)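 Human CD14+ monocytes from donor PBMC, differentiated 7 days with M-CSF 20 ng/mL to macrophages; 1.0 × 10^6 cells pretreated 1 h with compound (final 0.1% DMSO), then C12-iE-DAP 500 ng/mL or MDP 5 μg/mL for 90 min. IL-6/TNF-α mRNA by qRT-PCR, normalized to GAPDH; stimulated response set to 100%.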
# [9] = target: T1, Nucleotide-binding oligomerization domain-containing protein 1 (Homo sapiens); assay: Inhibition of NOD1 in human PBMC-derived macrophages assessed as reduction in C12-iE-DAP-stimulated IL6 mRNA expression at 1 uM preincubated for 1 hr followed by C12-iE-DAP stimulation for 90 mins by RT-qPCR analysis; summary of the method: as §2
# T3 sequence (Q9HC29 whole entry, the tested form may be a part): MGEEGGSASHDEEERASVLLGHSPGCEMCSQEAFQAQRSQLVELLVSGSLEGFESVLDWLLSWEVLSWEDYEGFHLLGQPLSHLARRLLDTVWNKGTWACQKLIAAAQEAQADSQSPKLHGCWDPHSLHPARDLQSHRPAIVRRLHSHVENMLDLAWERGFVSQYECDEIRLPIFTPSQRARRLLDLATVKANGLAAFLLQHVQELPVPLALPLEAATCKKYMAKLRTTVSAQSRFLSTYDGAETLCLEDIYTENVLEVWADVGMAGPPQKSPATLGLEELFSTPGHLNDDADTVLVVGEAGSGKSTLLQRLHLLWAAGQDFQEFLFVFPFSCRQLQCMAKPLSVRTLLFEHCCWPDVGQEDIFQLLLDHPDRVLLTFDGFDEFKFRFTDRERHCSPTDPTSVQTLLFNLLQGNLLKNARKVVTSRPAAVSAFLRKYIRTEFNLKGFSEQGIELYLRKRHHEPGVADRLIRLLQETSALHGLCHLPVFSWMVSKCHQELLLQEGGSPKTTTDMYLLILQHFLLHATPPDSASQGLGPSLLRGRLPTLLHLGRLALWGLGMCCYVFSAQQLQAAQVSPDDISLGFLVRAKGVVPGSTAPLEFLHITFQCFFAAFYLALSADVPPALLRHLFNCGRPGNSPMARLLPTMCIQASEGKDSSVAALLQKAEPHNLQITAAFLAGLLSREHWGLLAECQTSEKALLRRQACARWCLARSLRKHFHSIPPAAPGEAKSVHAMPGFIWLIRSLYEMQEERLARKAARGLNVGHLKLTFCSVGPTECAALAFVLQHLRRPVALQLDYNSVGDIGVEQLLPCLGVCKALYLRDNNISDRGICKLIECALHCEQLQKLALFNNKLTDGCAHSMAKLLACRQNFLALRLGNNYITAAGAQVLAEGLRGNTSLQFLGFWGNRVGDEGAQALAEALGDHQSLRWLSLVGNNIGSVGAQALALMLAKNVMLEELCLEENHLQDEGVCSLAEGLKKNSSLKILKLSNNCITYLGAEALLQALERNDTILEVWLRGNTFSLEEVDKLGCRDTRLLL
Compound,inhibition [1] [%],Activity [2],IC50 [3] [nM],IC50 [4] [nM],inhibition [5] [%],inhibition [6] [%],inhibition [7] [%],inhibition [8],inhibition [9]
CN(C)c1cccc(Oc2cc3c(cc2NC(=O)COCc2ccc(C(F)(F)F)cc2)NC(=O)[C@@H](CCC(=O)N2CCC(F)CC2)NC3=O)c1,92.6,Toxic,580,420,94.7,90.2,91.7,–,–
CCN(CC)C(=O)CC[C@H]1NC(=O)c2cc(Oc3cccc(N(C)C)c3)c(NC(=O)COCc3ccccc3)cc2NC1=O,80.8,–,1270,3410,76.9,80.5,60.8,–,–
COC(=O)CC[C@H]1NC(=O)c2cc(Oc3ccc(Cl)c(N(C)C)c3)c(NC(=O)COCc3ccccc3)cc2NC1=O,73,–,2900,3550,78.1,58.2,59.9,–,–
CN(C)c1cccc(Oc2cc3c(cc2NC(=O)COCc2ccc(C(F)(F)F)cc2)NC(=O)[C@@H](CCC(=O)N2CCC(F)(F)CC2)NC3=O)c1,90.9,Toxic,430,810,94.8,91.2,92.8,–,–
COC(=O)CC[C@H]1NC(=O)c2cc(Oc3cccc(N(C)C)c3)c(NC(=O)COCc3ccc(F)cc3)cc2NC1=O,46.4,–,2360,3100,71.4,73.7,63.1,–,–
CN(C)c1cccc(Oc2cc3c(cc2NC(=O)COCc2ccccc2)NC(=O)[C@@H](CCC(=O)N2CCCC2)NC3=O)c1,82,–,2370,3790,75.6,73.2,58.2,–,–
CN(C)c1cccc(Oc2cc3c(cc2NC(=O)COCc2ccccc2)NC(=O)[C@@H](CCC(=O)NC(C)(C)C)NC3=O)c1,87.6,–,1110,2270,92.1,80.3,80.3,–,–
CN(C)c1cccc(Oc2cc3c(cc2NC(=O)COCc2ccccc2)NC(=O)[C@@H](CCC(=O)N2CCCCC2)NC3=O)c1,86.7,–,1110,2990,80.6,82.8,63.3,–,–
COC(=O)CC[C@H]1NC(=O)c2cc(Oc3cccc(N(C)C)c3)c(NC(=O)COCc3ccc(C#N)cc3)cc2NC1=O,59.6,–,3990,2510,67.9,65.4,72.8,–,–
COC(=O)CC[C@H]1NC(=O)c2cc(Oc3cccc(N(C)C)c3)c(NC(=O)COCc3cccc(Br)c3)cc2NC1=O,89.6,–,1330,2280,86.7,82.9,65.9,–,–
CCCCNC(=O)CC[C@H]1NC(=O)c2cc(Oc3cccc(N(C)C)c3)c(NC(=O)COCc3ccccc3)cc2NC1=O,86,–,1290,2880,71.6,81.8,60.5,–,–
COC(=O)CC[C@H]1NC(=O)c2cc(Oc3ccc(Cl)c(N(C)C)c3)c(NC(=O)COCc3ccc(Cl)cc3)cc2NC1=O,55.1,–,1550,1020,79,71.8,82.2,–,–
CN(C)c1cccc(Oc2cc3c(cc2NC(=O)COCc2ccc(Cl)cc2)NC(=O)[C@@H](CCC(=O)N2CCCCC2)NC3=O)c1,85.2,–,1060,900,96.7,82.9,91.2,–,–
COC(=O)CC[C@H]1NC(=O)c2cc(Oc3cccc(N(C)C)c3)c(NC(=O)COCc3ccc(C(F)(F)F)cc3)cc2NC1=O,90.7,–,940,870,91.9,89.8,89,–,–
COC(=O)CC[C@H]1NC(=O)c2cc(Oc3cccc(N(C)C)c3)c(NC(=O)COCc3ccc(C(C)(C)C)cc3)cc2NC1=O,73.3,–,1960,2390,75.7,67.7,75.2,–,–
CCCCN(CCCC)C(=O)CC[C@H]1NC(=O)c2cc(Oc3cccc(N(C)C)c3)c(NC(=O)COCc3ccccc3)cc2NC1=O,82,–,1300,1320,88.6,81.8,85,–,–
COC(=O)CC[C@H]1NC(=O)c2cc(Oc3cccc(N(C)C)c3)c(NC(=O)COCc3ccc(Cl)cc3)cc2NC1=O,90.6,–,610,1240,90.7,90.7,86.3,–,–
COC(=O)CC[C@H]1NC(=O)c2cc(Oc3cccc(N(C)C)c3)c(NC(=O)COCc3ccccc3)cc2NC1=O,70.4,Non-Toxic,–,–,69.1,–,–,–,–
CN(C)c1cccc(Oc2cc3c(cc2NC(=O)COCc2ccccc2)NC(=O)[C@@H](CCC(=O)NC2CC2)NC3=O)c1,57.1,–,8620,7140,57,35.8,43.7,–,–
COC(=O)CC[C@H]1NC(=O)c2cc(Oc3cccc(N(C)C)c3)c(NC(=O)COCc3ccc(F)c(F)c3)cc2NC1=O,89,–,1160,1700,91.2,83.7,83.5,–,–
COC(=O)CC[C@H]1NC(=O)c2cc(Oc3cccc(N4CCCC4)c3)c(NC(=O)COCc3ccc(Cl)cc3)cc2NC1=O,86.6,–,1390,1500,94,80.9,86,–,–
COC(=O)CC[C@H]1NC(=O)c2cc(Oc3cccc(N(C)C)c3)c(NC(=O)COCc3ccc(Br)cc3)cc2NC1=O,93.9,–,580,1190,95.2,91,85,–,–
Nc1nc2ccccc2n1S(=O)(=O)c1ccc(Cl)cc1,–,–,–,–,–,–,–,Active,Active
COC(=O)CC[C@H]1NC(=O)c2cc(Oc3cccc(N(C)C)c3)c(NC(=O)COCc3cccc(F)c3)cc2NC1=O,89.8,–,1370,4020,82.9,83.9,67,–,–
COC(=O)CC[C@H]1NC(=O)c2cc(Oc3cc(Cl)c(Cl)c(N(C)C)c3Cl)c(NC(=O)COCc3ccccc3)cc2NC1=O,65.3,–,1330,3780,34,79.8,55.9,–,–
